Measurements published in ChEMBL document CHEMBL1157793, “Synthesis and antitumor activity of 1,5-disubstituted 1,2,4-triazoles as cis-restricted combretastatin analogues” (J Med Chem, 2010).
Active and inactive are the calls of the source. The rule behind the calls is not given here.

Columns and labels:
A549 = experiment: Antiproliferative activity against human A549 cells after 72 hrs by MTT assay; type: functional, cell-based; conditions: A549, 72 h
MCF7 = experiment: Antiproliferative activity against human MCF7 cells after 72 hrs by MTT assay; type: functional, cell-based; conditions: MCF7, 72 h
K562 = experiment: Antiproliferative activity against human K562 cells after 72 hrs by MTT assay; type: functional, cell-based; conditions: K562, 72 h
Summary of the method: (§1)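 Cells seeded at 8×10^3 per well (Jurkat, HL-60, K562 in RPMI-1640; MCF7, A549, HeLa in DMEM; all with 10% FBS, penicillin/streptomycin), incubated 18 h at 37 °C, 5% CO2, then exposed to compound at varying concentrations in complete medium for 72 h.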

HeLa [1] = experiment: Antiproliferative activity against human HeLa cells after 72 hrs by MTT assay; type: functional, cell-based
Jurkat [2] = experiment: Antiproliferative activity against human Jurkat cells after 72 hrs by MTT assay; type: functional, cell-based; summary of the method: as §1
[3] = Inhibition of bovine brain tubulin polymerization after 20 mins by turbidimetry; parameters: species or system Bos taurus
Summary of the method: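 Bovine brain tubulin (10 µM) preincubated with varying compound concentrations in glutamate buffer at 30 °C, chilled to 0 °C, 0.4 mM GTP added, then warmed to 30 °C in spectrophotometer; assembly followed by turbidity at 350 nm.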

Bos taurus [4] = species on record: Bos taurus; experiment: Displacement of [3H]colchicine from bovine tubulin at 1 uM
Summary of the method: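 [3H]Colchicine binding inhibition measured with reaction mixtures of 1 µM tubulin, 5 µM [3H]colchicine and 1 µM test compound.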

HL-60 = experiment: Antiproliferative activity against human HL60 cells after 72 hrs by MTT assay; type: functional, cell-based; conditions: HL-60, 72 h
Bos taurus [5] = species on record: Bos taurus; experiment: Ratio of IC50 for comberestastatin-A4 to IC50 for drug for inhibition of bovine brain tubulin polymerization after 20 mins by turbidimetry
Jurkat [6] = experiment: Induction of apoptosis in human Jurkat cells assessed as increase in PARP cleavage at 50 nM after 24 hrs by immunoblot method; type: functional, cell-based
Summary of the method: (§2)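 Jurkat cells given 50 nM compound for varying times, washed in cold PBS, lysed on ice 30 min, cleared at 15000g, 4 °C; 20 µg protein run on 7.5–15% SDS-PAGE, blotted to PVDF, probed 2 h at room temperature with rabbit anti-PARP or anti-Bcl-2 (1:1000), peroxidase secondary, ECL detection; β-actin reprobe as loading control.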

HeLa [7] = experiment: Cell cycle arrest in human HeLa cells assessed as decrease in accumulation of cells at G1 phase at 7 to 250 nM after 24 hrs by propidium iodide staining-based flow cytometry; type: functional
Summary of the method: (§3)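 5×10^5 exponentially growing cells treated with compound (7–250 nM range for 24 h; 30 nM for 24 and 48 h), collected, fixed in ice-cold 70% ethanol, lysed with buffer containing RNase A and 0.1% Triton X-100, PI-stained, and DNA content analysed by flow cytometry; phase distribution from DNA histograms. Mean ± SEM of three independent experiments.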

HUVEC [8] = experiment: Induction of apoptosis in HUVEC expressing GFP assessed as decrease in GFP-positive cell area at 0.5 uM to 10 uM after 30 mins by confocal microscopy; parameters: scale not given: the % may be the effect or the level left
Gallus gallus = species on record: Gallus gallus; experiment: Inhibition of vascular sprouts in chick embryo aorta assessed as vascular disruption at 10 uM after 30 mins by microscopy; type: functional, tissue-based
Summary of the method: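 Aortic arches from day-14 chick embryos sliced, embedded in Matrigel with complete medium; endothelial sprouts formed over 24–48 h. Compound added at various concentrations and vascular channels imaged before and 30 min after addition.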

Jurkat [9] = experiment: Induction of apoptosis in human Jurkat cells assessed as increase in ROS production at 50 nM by H2DCFDA staining based flow cytometry; type: functional, cell-based; conditions: TDE = time-dependent effect
Summary of the method: (§4)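 After 24, 48, 72 h with 50 nM compound, Jurkat cells resuspended in HBSS with 2.5 µM HE or 0.1 µM H2DCFDA, 30 min at 37 °C, washed, and read by flow cytometry (excitation 488 nm; emission 585 nm HE, 530 nm DCF). Mean ± SEM of three independent experiments.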

Jurkat [10] = experiment: Induction of apoptosis in human Jurkat cells assessed as increase in annexin-V positive cells after 24 to 72 hrs by annexin-V-FITC and propidium iodide staining based flow cytometry; type: functional, cell-based
Jurkat [11] = experiment: Induction of apoptosis in human Jurkat cells assessed as depolarization of mitochondrial membrane potential measured as annexin-V positive cells at 50 nM after 24 hrs by annexin-V-FITC and propidium iodide staining based flow cytometry (reference value: 3.0%); type: functional
Jurkat [12] = experiment: Cell cycle arrest in human Jurkat cells assessed as increase in accumulation of cells at G2/M phase at 7 to 250 nM after 24 hrs by propidium iodide staining-based flow cytometry; type: functional; summary of the method: as §3
Jurkat [13] = experiment: Induction of apoptosis in human Jurkat cells assessed as decrease in Bcl2 expression at 50 nM after 24 to 72 hrs by immunoblot method; type: functional, cell-based; summary of the method: as §2
HeLa [14] = experiment: Cell cycle arrest in human HeLa cells assessed as increase in accumulation of cells at G2/M phase after 24 hrs by propidium iodide staining-based flow cytometry; type: functional; summary of the method: as §3
Jurkat [15] = experiment: Induction of apoptosis in human Jurkat cells assessed as activation of caspase-3 at 50 nM by flow cytometry; type: functional, cell-based; conditions: TDE = time-dependent effect
Summary of the method: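 Jurkat cells exposed to 50 nM compound for 24, 48 and 72 h, fixed in Cytofix buffer 20 min, washed in Perm/Wash, stained 30 min with FITC-conjugated anti-human active caspase-3 fragment antibody; percentage of positive cells by flow cytometry, mean ± SEM of three experiments.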

HeLa [16] = experiment: Cell cycle arrest in human HeLa cells assessed as decrease in accumulation of cells at S phase at 7 to 250 nM after 24 hrs by propidium iodide staining-based flow cytometry; type: functional; summary of the method: as §3
Jurkat [17] = experiment: Induction of apoptosis in human Jurkat cells assessed as depolarization of mitochondrial membrane potential measured as annexin-V positive cells at 50 nM after 72 hrs by annexin-V-FITC and propidium iodide staining based flow cytometry (reference value: 3.0%); type: functional
Jurkat [18] = experiment: Induction of apoptosis in human Jurkat cells assessed as increase in ROS production at 50 nM by HE staining based flow cytometry; type: functional, cell-based; conditions: TDE = time-dependent effect; summary of the method: as §4
Jurkat [19] = experiment: Cell cycle arrest in human Jurkat cells by accumulation of cells at G2/M phase at 7 to 250 nM after by propidium iodide staining-based flow cytometry; type: functional; conditions: TDE = time-dependent effect; summary of the method: as §3
Jurkat [20] = experiment: Cell cycle arrest in human Jurkat cells assessed as accumulation of cells at SubG1 phase at 7 to 250 nM after 24 hrs by propidium iodide staining-based flow cytometry; type: functional; summary of the method: as §3
HUVEC [21] = experiment: Induction of apoptosis in HUVEC expressing GFP assessed as formation of membrane blebs at 0.5 uM to 10 uM after 30 mins by confocal microscopy; conditions: Homo sapiens
HeLa [22] = experiment: Cell cycle arrest in human HeLa cells by accumulation of cells at G2/M phase at 30 nM after 48 hrs by propidium iodide staining-based flow cytometry (reference value: 12%)
Jurkat [23] = experiment: Induction of apoptosis in human Jurkat cells assessed as depolarization of mitochondrial membrane potential measured as annexin-V positive cells at 50 nM after 48 hrs by annexin-V-FITC and propidium iodide staining based flow cytometry (reference value: 3.0%); type: functional

SMILES | IC50 (A549) [nM] | IC50 (MCF7) [nM] | IC50 (K562) [nM] | IC50 (HeLa [1]) [nM] | IC50 (Jurkat [2]) [nM] | IC50 [3] [nM] | Activity (Bos taurus [4]) [%] | IC50 (HL-60) [nM] | further results
COc1cc(-n2ncnc2-c2ccc(SC)cc2)cc(OC)c1OC | 800 | 390 | 340 | 150 | 50 | 3600 | 38 | 500 | –
COc1cc(-n2ncnc2-c2ccc(OC(C)C)cc2)cc(OC)c1OC | > 10000 | 610 | 800 | 600 | 650 | 5100 | 37 | 700 | –
COc1ccc(/C=C\c2cc(OC)c(OC)c(OC)c2)cc1O [COMBRETASTATIN A4] | – | – | 5 | – | 5 | – | 87 | – | –
COc1ccc(-n2ncnc2-c2cc(OC)c(OC)c(OC)c2)cc1 | > 10000 | 7400 | 3600 | > 10000 | 93 | 16000 | – | 6200 | –
CCOc1ccc(-c2ncnn2-c2cc(OC)c(OC)c(OC)c2)cc1 | 100 | 50 | – | 15 | 5 | 760 | 86 | 20 | Ratio IC50 (Bos taurus [5]): 2; Activity (Jurkat [6]): Active; Activity (HeLa [7]): Active; Activity (HUVEC [8]): 30%; Activity (Gallus gallus): Active; Activity (Jurkat [9]): tde; Activity (Jurkat [10]): Active; Activity (Jurkat [11]): 14.4%; Activity (Jurkat [12]): Active; Activity (Jurkat [13]): Active; Activity (HeLa [14]): Dose-dependent effect; Activity (Jurkat [15]): tde; Activity (HeLa [16]): Active; Activity (Jurkat [17]): 44.5%; Activity (Jurkat [18]): tde; Activity (Jurkat [19]): tde; Activity (Jurkat [20]): Active; Activity (HUVEC [21]): Active; Activity (HeLa [22]): 70%; Activity (Jurkat [23]): 28.4%
COc1cc(-n2ncnc2-c2ccc(C)cc2)cc(OC)c1OC | 1100 | 540 | > 10000 | 250 | 300 | 3900 | 33 | 90 | –
COc1ccc(-c2ncnn2-c2cc(OC)c(OC)c(OC)c2)cc1 | 520 | 360 | 950 | 280 | 50 | 2300 | 55 | 120 | –
CCOc1ccc(-c2ncnn2-c2cc(OC)c(OC)c(OC)c2)cc1Cl | 10 | 17 | 20 | 6 | 3 | 1500 | 75 | 3 | Activity (Jurkat [6]): Active; Activity (HeLa [7]): Active; Activity (Jurkat [9]): tde; Activity (Jurkat [10]): Active; Activity (Jurkat [11]): Active; Activity (Jurkat [12]): Active; Activity (Jurkat [13]): Active; Activity (HeLa [14]): Dose-dependent effect; Activity (Jurkat [15]): tde; Activity (HeLa [16]): Active; Activity (Jurkat [17]): Active; Activity (Jurkat [18]): tde; Activity (Jurkat [19]): tde; Activity (Jurkat [20]): Active; Activity (HeLa [22]): 70%; Activity (Jurkat [23]): Active
COc1cc(-c2ncnn2-c2ccccc2)cc(OC)c1OC | > 10000 | > 10000 | > 10000 | > 10000 | > 10000 | – | – | > 10000 | –
CCOc1cccc(-c2ncnn2-c2cc(OC)c(OC)c(OC)c2)c1 | > 10000 | > 10000 | > 10000 | > 10000 | > 10000 | – | – | > 10000 | –
COc1cc(-c2ncnn2-c2ccc(N)cc2)cc(OC)c1OC | > 10000 | > 10000 | > 10000 | > 10000 | > 10000 | – | – | > 10000 | –
